Paper PMC4364388 (Biochimica et biophysica acta, 2015)
≈ marks a conversion by molar mass, not a printed value. Where “and” joins values, the source holds several entries; their conditions need not be identical. Equal entries are not always repeated. Where two headings read alike, the source gives them in different places.

Tests used:
rat UT-B [1] = target: T1, rat UT-B (Rattus norvegicus, UniProt P97689); settings: read-out: UT-B IC50; earlier finding; cited from earlier work
T1 sequence (P97689 1-384): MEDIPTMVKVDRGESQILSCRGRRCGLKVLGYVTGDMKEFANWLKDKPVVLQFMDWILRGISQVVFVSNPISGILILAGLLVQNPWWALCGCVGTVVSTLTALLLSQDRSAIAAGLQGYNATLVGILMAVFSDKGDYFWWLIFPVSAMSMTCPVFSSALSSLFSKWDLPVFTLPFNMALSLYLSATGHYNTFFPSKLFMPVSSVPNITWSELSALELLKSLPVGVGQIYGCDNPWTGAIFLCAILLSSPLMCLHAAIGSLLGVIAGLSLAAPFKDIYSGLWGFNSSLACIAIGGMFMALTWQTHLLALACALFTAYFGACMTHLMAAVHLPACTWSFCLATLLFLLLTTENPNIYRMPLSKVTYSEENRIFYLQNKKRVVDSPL

rat UT-A1 [2] = target: T2, rat UT-A1 (Rattus norvegicus, UniProt Q62668); settings: read-out: UT-A1 IC50; earlier finding; cited from earlier work
T2 sequence (Q62668 1-929): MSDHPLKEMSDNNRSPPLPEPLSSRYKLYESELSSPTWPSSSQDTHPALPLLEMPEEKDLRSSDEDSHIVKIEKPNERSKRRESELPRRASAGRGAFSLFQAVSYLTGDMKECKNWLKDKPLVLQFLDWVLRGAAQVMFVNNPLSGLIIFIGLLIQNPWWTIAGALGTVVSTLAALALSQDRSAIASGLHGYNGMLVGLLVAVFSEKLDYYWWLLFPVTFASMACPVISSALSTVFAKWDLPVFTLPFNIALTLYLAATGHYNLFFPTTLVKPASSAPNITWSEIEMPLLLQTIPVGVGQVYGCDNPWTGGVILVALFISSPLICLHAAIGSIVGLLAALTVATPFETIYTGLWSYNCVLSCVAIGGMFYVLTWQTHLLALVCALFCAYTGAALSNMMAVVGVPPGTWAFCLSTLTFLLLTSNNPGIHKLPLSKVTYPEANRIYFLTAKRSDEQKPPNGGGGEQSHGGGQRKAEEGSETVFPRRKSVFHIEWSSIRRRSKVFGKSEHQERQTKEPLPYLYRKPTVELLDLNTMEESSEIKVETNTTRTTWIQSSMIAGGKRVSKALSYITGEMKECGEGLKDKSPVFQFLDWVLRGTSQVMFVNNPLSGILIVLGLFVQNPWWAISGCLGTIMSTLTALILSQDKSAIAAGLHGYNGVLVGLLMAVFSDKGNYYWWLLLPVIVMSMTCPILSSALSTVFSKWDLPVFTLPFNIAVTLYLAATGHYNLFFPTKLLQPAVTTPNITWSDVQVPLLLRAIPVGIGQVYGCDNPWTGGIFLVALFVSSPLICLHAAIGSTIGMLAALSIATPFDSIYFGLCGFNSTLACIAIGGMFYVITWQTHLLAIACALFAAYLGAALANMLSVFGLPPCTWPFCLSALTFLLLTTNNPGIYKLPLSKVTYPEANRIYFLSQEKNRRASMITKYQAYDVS

rat UT-B [3] = target: T1, rat UT-B; assay: UT-B inhibition, erythrocyte lysis assay; type: cell-based; settings: for IC50: 15 min incubation
rats = settings: listed as DMTU; cited from earlier work
Water solubility = type: physicochemical
rat UT-A1 [4] = target: T2, rat UT-A1; assay: UT-A1 inhibition assay; type: cell-based; settings: for IC50: UT-A1 IC50, MDCK cells expressing rat UT-A1, YFP and AQP1, 20 min incubation; for Selectivity for UT-A1 vs. UT-B inhibition: comparison of IC50 values for UT-A1 and UT-B
MDCK cells = assay: Cytotoxicity to MDCK cells; type: cell-based, canine; settings: at solubility limit
rat UT-A1 [5] = target: T2, rat UT-A1; assay: Functional studies of UT-A1 inhibition; type: cell-based
Procedure, shortened: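 MDCK cells stably co-expressing rat UT-A1, YFP-H148Q/V163S and human AQP1 were plated 24 h before assay. Reversibility: 15 min with 0.2 mM test compound, two PBS washes, then assay. Kinetics: 0.2 mM added at varied times before assay. Urea dependence: concentration-response at 80–1,600 mM urea gradients. Read-out was YFP fluorescence 7 s after urea addition, normalised to negative and positive controls.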

[6] = read-out: UT-B IC50, rat erythrocyte lysis assay
[7] = UT-B IC50, rat erythrocyte lysis assay

Row | IC50 (rat UT-B [3]; [6]) [µM] | UT-A1 inhibition activity (in words) (rat UT-A1 [4]) | UT-B inhibition activity (in words) (rat UT-B [3]) | IC50 (rat UT-A1 [4]) | IC50 (rat UT-B [3]; [7]) | Selectivity for UT-A1 vs. UT-B inhibition (rat UT-A1 [4]) | Compound | also measured
1 | 3900 ± 600 |  |  |  |  |  | CNC(=S)NC [Compound 1, N, N′-dimethylthiourea] | IC50 (rat UT-B [1]): 2000 to 3000 µM; IC50 (rat UT-A1 [2]): 2000 to 3000 µM; Diuretic action (rats): reduce urinary osmolality in rats and produce a salt-sparing diuresis; Water solubility (Water solubility): 7900 mM; Solubility in saline (Water solubility; saline): > 50 mg/mL
2 | 14000 ± 2000 | loss of activity | loss of activity |  |  |  | CNC(=O)NC [Compound 3, dimethylurea] | 
3 |  | inactive | inactive | > 25000 µM | > 25000 µM |  | CN(C)C(=S)N(C)C [Compound 5, Tetramethylthiourea] | 
4 |  |  |  | 1300 ± 300 µM | 10000 ± 1000 µM | UT-A1 selective | NC(=S)Nc1ccc([N+](=O)[O-])cc1 [Compound 18, 4-nitrophenylthiourea] | 
5 |  |  |  | 1500 ± 400 µM | 400 ± 100 µM |  | NC(=S)Nc1ccc(Cl)c(Cl)c1 [Compound 21, 3,4-dichlorophenylthiourea] | 
6 | 2800 ± 500 |  |  |  |  | selective for UT-B over UT-A1 | NC(=S)c1ccncc1 [Compound 26, thioisonicotinamide] | 
7 |  |  |  | > 25000 µM | 10000 ± 2000 µM |  | NC(=S)c1cccnc1 [Compound 27, thionicotinamide] | 
8 |  |  |  | ~200 µM and 200 µM | ~200 µM and 200 µM | non-selective | NC(=S)Nc1cccc([N+](=O)[O-])c1 [Compound 32, 3-nitrophenylthiourea] | IC50 improvement relative to 18 (rat UT-A1 [4]): ~6 fold; Cytotoxicity to MDCK cells (MDCK cells): no cytotoxicity; solubility (Water solubility; water): 0.64 mM (≈ 126 µg/mL); Kinetics of UT-A1 inhibition (rat UT-A1 [5]; 0.2 mM added at different times prior to assay): very rapid; Reversibility of UT-A1 inhibition (rat UT-A1 [5]; 0.2 mM, 15 min incubation, washed twice): fully reversible; Inhibition mechanism from urea concentration-dependence of IC50 (rat UT-A1 [5]; urea gradients 80 to 1,600 mM): competitive inhibition mechanism
9 | 2800 |  |  |  |  | UT-B selective | NC(=S)c1ccncc1 [thioisonicotinamide] | 
10 | 5200 ± 600 | potencies comparable to DMTU | potencies comparable to DMTU |  |  |  | cyclohexylthiourea [Compound 12] | 

Row | Compound | IC50 (rat UT-B [3]; [6]) [µM] | UT-A1 inhibition activity (in words) (rat UT-A1 [4]) | UT-B inhibition activity (in words) (rat UT-B [3]) | IC50 (rat UT-A1 [4]) | IC50 (rat UT-B [3]; [7]) | Selectivity for UT-A1 vs. UT-B inhibition (rat UT-A1 [4]) | also measured
11 | NC(N)=S [Compound 2] | > 25000 | significant loss of UT-A1 and UT-B inhibition activity | significant loss of UT-A1 and UT-B inhibition activity |  |  |  | 
12 | NC(=S)Nc1ccccc1 [Compound 9, phenylthiourea] |  | potencies comparable to DMTU | potencies comparable to DMTU | 8800 ± 300 µM | 14000 ± 1000 µM |  | 
